UCH37 inh = human UCH37 deubiquitinating enzyme inhibition | Q9Y5K5 | purified proteasome/UCH37, Ub-AMC cleavage fluorescence | inhibition, % (concentration not given with the values) | hit rate 0.33% among 330,000 | AID 588478;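 active means mean inhibition over replicate wells above about 20%, limit read from the data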;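 further: 0% = compound-free wells with enzyme and 100% = wells lacking proteasome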
Target sequence (Q9Y5K5 whole entry, looked up): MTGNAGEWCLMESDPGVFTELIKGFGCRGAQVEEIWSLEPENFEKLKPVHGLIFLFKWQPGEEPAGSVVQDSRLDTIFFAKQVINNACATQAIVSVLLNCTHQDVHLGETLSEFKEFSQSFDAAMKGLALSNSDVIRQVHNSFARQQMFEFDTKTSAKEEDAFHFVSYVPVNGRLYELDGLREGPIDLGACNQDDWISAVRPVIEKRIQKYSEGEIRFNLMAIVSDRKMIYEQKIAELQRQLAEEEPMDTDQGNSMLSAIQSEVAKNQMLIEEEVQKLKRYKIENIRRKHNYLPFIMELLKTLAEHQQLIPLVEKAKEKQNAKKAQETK
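Material: Human UCH37 enzyme supplied as purified proteasome complex | Schedule: 30 min preincubation with enzyme, 25 min cleavage at room temperature | Detection: AMC fluorescence 355/460 nm | Measure: % inhibition of Ub-AMC cleavage fluorescence | Controls: Wells without proteasome as full block, compound-free enzyme plus substrate as uninhibited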
CendR NRP1 mod = modulators of CendR peptide binding to human neuropilin-1. O14786. FAM-RPARPAR peptide binding to NRP-1, fluorescence polarization. inhibition, % at 25 µM. hit rate 0.85% among 360,000;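 active means inhibition or corrected inhibition above about 18%, plus a signal ratio from 0.5 to 1.5, limit read from the data, passing the limit was not always enough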
DAGLB inh = diacylglycerol lipase beta (human) inhibition; AID 504411; Q8NCG7; hit rate 0.059% among 340,000; HEK293T DAGLB membrane lysate, EnzChek fluorogenic substrate; inhibition, % at 5.17 µM; in the data active means inhibition above about 34%;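 further: 0% = enzyme with vehicle and 100% = wells lacking enzyme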
MT1-MMP act inh = MT1-MMP (human) activation inhibition; P50281; HT1080 RFP-PRO-GFP cells, GFP/RFP ratio fluorescence, overnight; percent of plate control window, DMSO zero; GFP/RFP ratio change, % at 20 µM; hit rate 0.061% among 360,000;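 active means GFP/RFP ratio change of at least 30% with cell ATP level not reduced by more than half and red fluorescence within 50% of control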
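Test system: HT1080 cells expressing an RFP-PRO-GFP fluorescent reporter construct / Compound dosing: single-point 20 µM compound, 1% DMSO / Schedule: cells overnight before dosing, compound overnight, 37 °C, 5% CO2 / Evaluation: GFP/RFP fluorescence ratio / Control set: DMSO and RFP-L50D-GFP cell wells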
CTSL1 counter = cathepsin L1 inhibition, PFM18AAP counter-screen | inhibition, % at 5.96 µM | hit rate 0.49% among 300,000 | recombinant F. hepatica cathepsin L1, Z-Leu-Arg-MCA fluorescence | AID 1906;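 active means inhibition above the mean of all tested compounds plus 3 SD, set per screening campaign, cut at about 17% in these data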;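 further: 0% = plate median of test compound wells and 100% = 1 µM Z-Phe-Ala-diazomethylketone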
An asterisk follows results filed as active. Hits are enriched below; roughly 1.5% of the tested compounds scored in any of these assays.

`COc1ccc(/C=C2\SC(=S)N(CC(=O)OCC(=O)Nc3ccc(C)cc3Cl)C2=O)cc1` gave CendR NRP1 mod 34*, DAGLB inh -1, MT1-MMP act inh 2 and CTSL1 counter -1.
Screening COc1ccccc1Sc1ccccc1C=NNC(N)=O returned UCH37 inh 4.
`Cc1nc2c(OCCC3CCCCC3)cccn2c1N(C)C(=O)CCC1CCCC1` gave CendR NRP1 mod 26* and MT1-MMP act inh -24.
Screening C=CCN1C(=O)C(Cc2ccc(OC)cc2)SC1=NN=Cc1ccco1 (stereo not drawn) returned UCH37 inh 5.
`CC[C@@H](C)[C@@H](C(=O)N1CCN(C(=O)OC(C)(C)C)CC1)n1cc(CCCN=C(NC(=O)OC(C)(C)C)NC(=O)OC(C)(C)C)nn1` gave UCH37 inh 5, CendR NRP1 mod 26*, DAGLB inh -1, MT1-MMP act inh 0 and CTSL1 counter 5.
`COc1ccc(-c2csc3nc(-c4ccc(C)cc4)oc(=O)c23)cc1OC` gave UCH37 inh -15, CendR NRP1 mod -14, DAGLB inh 2, MT1-MMP act inh 0 and CTSL1 counter 0.
Cc1ccc(-n2c(C)cc(C=NNC(=O)c3ccc(CN4CCOCC4)cc3)c2C)cc1 was read as UCH37 inh 3.
C[C@@H]1CN([C@H](C)CO)C(=O)CCCn2nncc2CO[C@H]1CN(C)S(=O)(=O)c1cn(C)cn1 was read as CendR NRP1 mod 27*, DAGLB inh -4 and MT1-MMP act inh 9.
For CCCCOC(=O)CCn1c(=S)oc2ccccc21 the results were UCH37 inh 0, CendR NRP1 mod 53*, DAGLB inh -5, MT1-MMP act inh 3 and CTSL1 counter 1.
`COc1cc(CC(=O)OCC(=O)N2C(C)CCCC2C)cc(OC)c1OC` (stereo not drawn) gave UCH37 inh 2, CendR NRP1 mod 26*, DAGLB inh 0, MT1-MMP act inh 2 and CTSL1 counter 0.
O=C(Cn1cncn1)NN=Cc1ccc(Cl)cc1 was read as UCH37 inh 1.
`COC(=O)Cc1c(C)c2ccc(O)c(CNCc3ccc(OC)c(OC)c3)c2oc1=O` gave UCH37 inh inactive, CendR NRP1 mod 20, DAGLB inh 0 and MT1-MMP act inh 2.
`Cn1c(=O)c2c(-c3ccccc3)n(-c3cccc(O)c3)cc2n(C)c1=O` gave CendR NRP1 mod 6 and MT1-MMP act inh -10.
For CC(CCc1ccccc1)NC(=O)CNC(=O)c1cccs1 (stereo not drawn) the results were UCH37 inh 3, CendR NRP1 mod 28*, DAGLB inh 0, MT1-MMP act inh 1 and CTSL1 counter -1.
Screening COc1ccc(Nc2cc(C)nc3ccc(OC)cc23)cc1 returned UCH37 inh 7, CendR NRP1 mod 29*, DAGLB inh 0, MT1-MMP act inh 4 and CTSL1 counter 4.
Screening N#Cc1nc(N2CCOCC2)nc(N2CCOCC2)n1 returned UCH37 inh 5, CendR NRP1 mod -8, DAGLB inh 0, MT1-MMP act inh 2 and CTSL1 counter 48*.
C#CCOCCOCCOCCNc1nc(N2CCN(C(=O)CCCCCCCCCCNC(=O)Cn3cc(CCCCCN)nn3)CC2)nc(N2CCN(C(=O)CCCCCCCCCCNC(=O)Cn3cc(CCCCCN)nn3)CC2)n1 was read as CendR NRP1 mod 18*, DAGLB inh 2, MT1-MMP act inh 6 and CTSL1 counter 10.
Cc1ccc(NC(=O)c2cccc(Cl)c2)nc1 was read as UCH37 inh 3, CendR NRP1 mod 25*, DAGLB inh -2, MT1-MMP act inh 2 and CTSL1 counter 0.
`CC(=NNC(=O)c1nn(C)c(C)c1Br)c1cccc(NC(=O)c2ccc(F)cc2)c1` gave UCH37 inh -1.
Screening CC(=O)NCC(C)=NNc1ccc([N+](=O)[O-])cc1 returned UCH37 inh 5.
Screening COc1ccc(S(=O)(=O)Nc2ccc(N3CCOCC3)cc2)cc1[N+](=O)[O-] returned UCH37 inh 1, CendR NRP1 mod 25*, DAGLB inh 0, MT1-MMP act inh 0 and CTSL1 counter 3.
Screening COc1cc(NS(=O)(=O)c2ccc(C)cc2)c2ncccc2c1 returned UCH37 inh 2, CendR NRP1 mod -12, DAGLB inh -4, MT1-MMP act inh -13 and CTSL1 counter -2.
CCOc1ccc(Br)cc1S(=O)(=O)Nc1ccc(Cl)c(S(=O)(=O)N(CC)c2ccccc2)c1 was read as UCH37 inh 3, CendR NRP1 mod 5, DAGLB inh 2, MT1-MMP act inh -6 and CTSL1 counter 17*.
Screening COc1ccc(C(=O)NN=C2CCc3ccccc32)cc1OC returned UCH37 inh 8.
Screening O=C(c1cc2cccc([N+](=O)[O-])c2oc1=O)N1CCOCC1 returned UCH37 inh 4, CendR NRP1 mod -9, DAGLB inh -11, MT1-MMP act inh 2 and CTSL1 counter 29*.
Screening CCC1(c2ccc(OC)cc2)NC(=O)N(CC(=O)NC2CCCCC2C)C1=O (stereo not drawn) returned UCH37 inh 5, CendR NRP1 mod 23*, DAGLB inh 2 and MT1-MMP act inh -2.
For CCOc1ccc2c(c1)OC1(CCC(C)C1)CC2=O (stereo not drawn) the results were UCH37 inh 5, CendR NRP1 mod 28*, DAGLB inh -6, MT1-MMP act inh 1 and CTSL1 counter 4.
Screening Cc1cc(C)nc(SCc2ccc(C(=O)NN=Cc3ccccn3)cc2)n1 returned UCH37 inh 0.
Screening N#C/C(=C(/O)CSc1ccccc1C(=O)O)c1nc2ccccc2s1 returned UCH37 inh 21*, CendR NRP1 mod -41, DAGLB inh 3, MT1-MMP act inh 1 and CTSL1 counter 5.
For CCCn1c(=C(C#N)C#N)sc(=C2C=Cc3ccccc3N2CC)c1=O the results were UCH37 inh 1.
For N#Cc1c(N2CCCC(O)C2)nc(N)c2c(N)nc3c(c12)CC(=O)N3C12CC3CC(CC(C3)C1)C2 (stereo not drawn) the results were UCH37 inh -57, CendR NRP1 mod -47, DAGLB inh -6, MT1-MMP act inh -27 and CTSL1 counter 25*.
For CCOc1cc(C=N/N=C2/NC(=O)C(CC(=O)O)S2)ccc1OS(=O)(=O)c1ccc(C)cc1 (stereo not drawn) the results were UCH37 inh 15.
Oc1ccc2oc3c(c2c1)CCCC3 was read as UCH37 inh 3, CendR NRP1 mod 28*, DAGLB inh 0, MT1-MMP act inh 0 and CTSL1 counter -2.

Source: PubChem
